Results on 45 compounds are retold here after ChEMBL document CHEMBL1154945, “Decahydroisoquinoline derivatives as novel non-peptidic, potent and subtype-selective somatostatin sst(3) receptor antagonists” (Bioorg Med Chem Lett, 2010).

Broadly, the Kd is the equilibrium constant for the complex coming apart. For orientation: pKb means the negative decadic logarithm of the Kb, by convention in mol/L.

Assay [1] is filed under the species Homo sapiens. Briefly: Selectivity for human SST3 over human SST1.
Assay [2] concerns the target T1, Somatostatin receptor type 3 (Homo sapiens, UniProt P32745). Briefly: Binding affinity to human SST3 receptor.
In assay [3] the target is Somatostatin receptor type 1 (Homo sapiens, UniProt P30872). Briefly: Binding affinity to human SST1 receptor.
The species named for assay [4] is Homo sapiens. Briefly: Selectivity for human SST3 over human SST2.
The species entered for assay [5] is Homo sapiens. Briefly: Selectivity for human SST3 over human SST4.
Assay [6] has as its target Somatostatin receptor type 5 (Homo sapiens, UniProt P35346). Briefly: Binding affinity to human SST5 receptor.
Assay [7] has as its target Somatostatin receptor type 4 (Homo sapiens, UniProt P31391). Briefly: Binding affinity to human SST4 receptor.
In assay [8] the target is Somatostatin receptor type 2 (Rattus norvegicus, UniProt P30680). Briefly: Displacement of [125I]SRIF-14 from rat cortex membrane SST2 receptor. Background: Displacement assays read how much labelled ligand stays bound in the presence of the test substance.
The target of assay [9] is Somatostatin receptor type 1 (Rattus norvegicus, UniProt P28646). Briefly: Displacement of [125I]SRIF-14 from rat cortex membrane SST1 receptor.
Assay [10] has as its target Somatostatin receptor type 2 (Homo sapiens, UniProt P30874). Briefly: Binding affinity to human SST2 receptor.
Assay [11] is filed under the species Homo sapiens. Briefly: Selectivity for human SST3 over human SST5.
Assay [12] concerns the target T1, Somatostatin receptor type 3. Briefly: Antagonist activity at human recombinant SST3 receptor expressed in CHO cells assessed as inhibition of SRIF14-induced cAMP accumulation. The format is functional, cell-based. Summed up: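 cAMP-based functional assay with human recombinant sst3 receptors expressed in CHO cells; test agent's antagonism of SRIF-14 response measured, pKB derived; n = 6.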
(Changes in cAMP serve as a functional read-out for many G protein-coupled receptors.)

Somatostatin receptor type 5, sequence (P35346 whole entry): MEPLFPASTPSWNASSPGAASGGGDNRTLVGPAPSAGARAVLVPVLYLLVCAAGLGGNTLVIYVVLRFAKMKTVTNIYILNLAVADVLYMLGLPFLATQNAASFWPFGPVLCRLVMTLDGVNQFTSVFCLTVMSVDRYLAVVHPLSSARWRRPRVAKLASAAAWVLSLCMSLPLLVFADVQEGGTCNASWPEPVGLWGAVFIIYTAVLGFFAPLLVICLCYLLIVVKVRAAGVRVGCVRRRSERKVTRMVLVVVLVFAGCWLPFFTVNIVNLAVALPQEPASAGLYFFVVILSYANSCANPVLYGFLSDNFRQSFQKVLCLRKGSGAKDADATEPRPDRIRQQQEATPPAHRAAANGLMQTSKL
Somatostatin receptor type 2 (Rattus norvegicus, UniProt P30680), sequence (P30680 whole entry): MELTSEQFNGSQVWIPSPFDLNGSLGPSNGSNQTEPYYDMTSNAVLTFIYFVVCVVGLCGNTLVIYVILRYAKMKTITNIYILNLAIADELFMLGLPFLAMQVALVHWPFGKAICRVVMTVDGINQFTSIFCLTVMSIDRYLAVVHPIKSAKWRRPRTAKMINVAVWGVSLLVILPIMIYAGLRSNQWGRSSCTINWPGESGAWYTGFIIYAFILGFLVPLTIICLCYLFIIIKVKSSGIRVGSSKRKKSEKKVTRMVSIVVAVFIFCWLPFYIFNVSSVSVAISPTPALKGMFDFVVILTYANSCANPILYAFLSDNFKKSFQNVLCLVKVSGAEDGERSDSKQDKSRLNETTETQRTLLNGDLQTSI
Somatostatin receptor type 1 (Rattus norvegicus, UniProt P28646), sequence (P28646 whole entry): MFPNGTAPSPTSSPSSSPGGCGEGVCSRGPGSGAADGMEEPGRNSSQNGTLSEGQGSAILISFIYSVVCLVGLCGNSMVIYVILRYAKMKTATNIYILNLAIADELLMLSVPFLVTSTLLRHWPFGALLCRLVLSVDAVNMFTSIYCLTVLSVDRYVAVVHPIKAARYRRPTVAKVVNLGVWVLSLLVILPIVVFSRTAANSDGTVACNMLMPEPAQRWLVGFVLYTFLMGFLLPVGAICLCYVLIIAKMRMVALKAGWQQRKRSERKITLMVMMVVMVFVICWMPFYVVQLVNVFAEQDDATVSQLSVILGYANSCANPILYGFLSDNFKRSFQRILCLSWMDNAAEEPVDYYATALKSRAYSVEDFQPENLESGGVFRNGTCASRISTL
Somatostatin receptor type 1 (Homo sapiens, UniProt P30872), sequence (P30872 whole entry): as the sequence (P28646 whole entry) above, with P8S, T11S, S16P, G20S, V25G, C26G, S32A, S45A, A385T, S389T counted along it
Somatostatin receptor type 4, sequence (P31391 whole entry): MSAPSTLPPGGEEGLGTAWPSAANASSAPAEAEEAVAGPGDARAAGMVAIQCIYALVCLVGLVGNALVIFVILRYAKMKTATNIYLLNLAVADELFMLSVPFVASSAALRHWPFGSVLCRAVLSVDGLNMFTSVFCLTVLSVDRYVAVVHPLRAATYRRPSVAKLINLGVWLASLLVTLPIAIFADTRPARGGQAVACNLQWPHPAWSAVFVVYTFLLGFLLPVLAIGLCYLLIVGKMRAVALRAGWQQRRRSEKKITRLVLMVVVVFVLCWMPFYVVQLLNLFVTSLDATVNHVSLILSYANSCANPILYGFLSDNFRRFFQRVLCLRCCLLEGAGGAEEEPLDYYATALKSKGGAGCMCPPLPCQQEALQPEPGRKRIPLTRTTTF
T1 sequence (P32745 whole entry): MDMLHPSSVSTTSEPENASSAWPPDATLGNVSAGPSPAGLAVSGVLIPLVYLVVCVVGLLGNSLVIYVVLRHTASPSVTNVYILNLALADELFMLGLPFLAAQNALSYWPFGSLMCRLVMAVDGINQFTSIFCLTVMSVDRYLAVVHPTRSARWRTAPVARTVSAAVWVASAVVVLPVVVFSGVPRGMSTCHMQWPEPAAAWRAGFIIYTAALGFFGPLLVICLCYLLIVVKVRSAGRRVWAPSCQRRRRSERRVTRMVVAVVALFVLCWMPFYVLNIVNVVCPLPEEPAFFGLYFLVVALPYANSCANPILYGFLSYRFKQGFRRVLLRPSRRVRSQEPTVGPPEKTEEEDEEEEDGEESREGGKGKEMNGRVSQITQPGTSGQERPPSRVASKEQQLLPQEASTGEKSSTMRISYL
Somatostatin receptor type 2 (Homo sapiens, UniProt P30874), sequence (P30874 whole entry): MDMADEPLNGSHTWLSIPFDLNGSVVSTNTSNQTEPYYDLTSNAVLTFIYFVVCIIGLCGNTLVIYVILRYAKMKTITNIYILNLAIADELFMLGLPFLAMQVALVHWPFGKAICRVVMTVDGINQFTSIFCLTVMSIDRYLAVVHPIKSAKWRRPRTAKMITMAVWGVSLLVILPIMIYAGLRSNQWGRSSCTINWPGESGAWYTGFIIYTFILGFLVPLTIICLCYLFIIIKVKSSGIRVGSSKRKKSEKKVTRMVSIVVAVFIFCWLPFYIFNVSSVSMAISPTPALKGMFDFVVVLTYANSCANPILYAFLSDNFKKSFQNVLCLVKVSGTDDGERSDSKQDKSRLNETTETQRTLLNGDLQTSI

Turning to `Cc1nc2ccc(C[C@H](C)CN3C[C@@H]4CCCC[C@@H]4[C@H](C(=O)N4CCN(c5ccc(F)c(F)c5)CC4)C3)cn2n1`, in assay [1], the Ratio came out at 620.

Take `CC(Cc1ccc2c(c1)OCO2)CN1CC2CCCCC2C(C(=O)N2CCN(c3cccc4nncn34)CC2)C1` (centres undefined): binding in [2] was characterised by a dissociation constant (Kd) of 2690 nM.

Turning to `CC(Cc1ccc2c(c1)OCO2)CN1C[C@H]2CCCC[C@H]2[C@H](C(=O)N2CCN(c3ccc([N+](=O)[O-])cc3)CC2)C1` (mixture of isomers), the values for the Kd in assay [3] and in [2] were 6170 nM and 1120 nM, respectively.

`CC(Cc1ccc2c(c1)OCO2)CN1CC2CCCCC2C(C(=O)N2CCN(c3cccc4nccnc34)CC2)C1` (centres undefined) gave a Kd in assay [2] of 1350 nM.

Turning to `COC(=O)c1cc(CC(C)CN2C[C@@H]3CCCC[C@@H]3[C@H](C(=O)N3CCN(c4ccc([N+](=O)[O-])cc4)CC3)C2)cc(C(=O)OC)c1` (mixture of isomers), the Kd in assay [3] is 398 nM; in assay [2], 1.35 nM.

In the case of `CCOc1ccc(C[C@H](C)CN2C[C@@H]3CCCC[C@@H]3[C@H](C(=O)N3CCN(c4ccc(F)c(F)c4)CC3)C2)cn1`, the Kd was 2340 nM in assay [3] and 14.1 nM in assay [2].

As for `CC(Cc1ccc2c(c1)OCO2)CN1C[C@@H](C(=O)N2CCN(c3ccc([N+](=O)[O-])cc3)CC2)C[C@@H]2CCCC[C@H]21` (mixture of isomers), the Kd in [3] is 537 nM; in assay [2], 155 nM.

On to `CC(Cc1ccc2c(c1)OCO2)CN1CCCC(C(=O)N2CCN(c3ccc([N+](=O)[O-])cc3)CC2)C1` (racemic), for which the dissociation constant (Kd) was 102 nM in [3] and 85.1 nM in assay [2].

In the case of `CC(Cc1ccc2c(c1)OCO2)CN1CC2CCCCC2C(C(=O)N2CCN(c3ccc4nonc4n3)CC2)C1` (centres undefined), the Kd in assay [2] was 19.5 nM.

Consider `O=C(CCN(CCC1c2ccccc2-c2ccccc21)CC1CC1)N1CCN(c2ccc([N+](=O)[O-])cc2)CC1`, for which the Kd in [3] was 77.6 nM; in assay [2], 302 nM.

`CC(Cc1ccc2c(c1)OCO2)CN1CC2CCCCC2C(C(=O)N2CCN(c3ccc(F)c(F)c3)CC2)C1` (centres undefined) gave an equilibrium dissociation constant (Kd) in assay [2] of 20.9 nM.

Turning to `C[C@@H](Cc1ccc2nsnc2c1)CN1C[C@@H]2CCCC[C@@H]2[C@H](C(=O)N2CCN(c3ccc(F)c(F)c3)CC2)C1`, the Ratio is over 150 in assay [4], 130 in assay [5] and over 150 in [11]. Also, the Kd in assay [3] was 1550 nM; in assay [6], 1660 nM; in [7], 1020 nM; in assay [8] it was 151 nM; in assay [9] it was 1170 nM; in [10], 3550 nM. For the same compound, the equilibrium dissociation constant (Kd) in assay [2] was 7.76 nM.

Consider `COC(=O)c1cc(CC(C)CN2C[C@H]3CCCC[C@H]3[C@@H](C(=O)N3CCN(c4ccc([N+](=O)[O-])cc4)CC3)C2)cc(C(=O)OC)c1` (mixture of isomers), for which the Kd was 2340 nM in assay [3] and 107 nM in assay [2].

`CC(Cc1ccc2c(c1)OCO2)CN1CC2CCCCC2C(C(=O)N2CCN(c3cccc4nccn34)CC2)C1` (centres undefined) showed a dissociation constant (Kd) in [2] of 1260 nM.

Take `COC(=O)c1cc(C[C@H](C)CN2C[C@@H]3CCCC[C@@H]3[C@H](C(=O)N3CCN(c4ccc([N+](=O)[O-])cc4)CC3)C2)cc(C(=O)OC)c1`: the figures for the Kd in [3] and in assay [2] were 933 nM and 1.23 nM, respectively. Besides, the Ratio in assay [1] worked out at 760.

In the case of `CC(Cc1ccc2c(c1)OCO2)CN1CC2CCCCC2C(C(=O)N2CCN(c3cccc4nonc34)CC2)C1` (centres undefined), the affinity in assay [2], expressed as Kd, was 91.2 nM.

On to `C[C@@H](Cc1ccc2c(c1)OCO2)CN1C[C@@H]2CCCC[C@@H]2[C@H](C(=O)N2CCN(c3ccc(F)c(F)c3)CC2)C1`, for which the Kd in [3] was 912 nM; in assay [2], 8.51 nM.

On to `O=C(C1CCCN(CCC2c3ccccc3-c3ccccc32)C1)N1CCN(c2ccc([N+](=O)[O-])cc2)CC1` (racemic), for which the results for the Kd in assay [3] and in assay [2] were 120 nM and 117 nM, respectively.

For `CC(Cc1ccc2c(c1)OCO2)CN1C[C@@H](C(=O)N2CCN(c3ccc([N+](=O)[O-])cc3)CC2)C[C@@H]2CCCC[C@@H]21` (mixture of isomers), the equilibrium dissociation constant (Kd) in [3] was 2450 nM; in assay [2], 1230 nM.

On to `COC(=O)c1cc(C[C@@H](C)CN2C[C@@H]3CCCC[C@@H]3[C@H](C(=O)N3CCN(c4ccc([N+](=O)[O-])cc4)CC3)C2)cc(C(=O)OC)c1`, for which the Kd in assay [3] is 437 nM; in assay [2] it was 2.24 nM.

As for `CCNc1ccc(C[C@H](C)CN2C[C@@H]3CCCC[C@@H]3[C@H](C(=O)N3CCN(c4ccc(F)c(F)c4)CC3)C2)cn1`, the Kd in assay [3] is 1910 nM; in assay [2], 28.8 nM.

Take `CC(Cc1ccc2c(c1)OCO2)CN1CC2CCCCC2C(C(=O)N2CCN(c3ccccn3)CC2)C1` (centres undefined): in assay [2], the Kd was 331 nM.

For `C[C@@H](Cc1ccc2ncnn2c1)CN1C[C@@H]2CCCC[C@@H]2[C@H](C(=O)N2CCN(c3ccc(F)c(F)c3)CC2)C1`, the Kd in [3] is 9120 nM; in assay [2] it was 34.7 nM.

On to `CC(Cc1ccc2c(c1)OCO2)CN1CC2CCCCC2C(C(=O)N2CCN(c3cccc(C(F)(F)F)n3)CC2)C1` (centres undefined), for which the Kd in [2] is 741 nM.

`CC(Cc1ccc2c(c1)OCO2)CN1CC2CCCCC2C(C(=O)N2CCN(c3cccc(=O)n3C)CC2)C1` (centres undefined) gave a Kd in assay [2] of 2400 nM. Compared with the last compound, the Kd is about 3.2-fold higher.

For `COC(=O)c1cc(CC(C)CN2CC3CCCCC3C(C(=O)N3CCN(c4ccc([N+](=O)[O-])cc4)CC3)C2)cc(C(=O)OC)c1` (racemic), the Kd is 1000 nM in assay [3] and 2.88 nM in assay [2].

As for `CC(Cc1ccc2c(c1)OCO2)CN1C[C@H]2CCCC[C@H]2[C@@H](C(=O)N2CCN(c3ccc([N+](=O)[O-])cc3)CC2)C1` (mixture of isomers), the values for the Kd in [3] and in assay [2] were 912 nM and 11 nM, respectively. Further, in assay [1], the Ratio was found to be 100.

Turning to `CN(CCC(=O)N1CCN(c2ccc([N+](=O)[O-])cc2)CC1)CCC1c2ccccc2-c2ccccc21`, the results for the Kd in assay [3] and in assay [2] were 7.59 nM and 1050 nM, respectively.

`CC(Cc1ccc2c(c1)OCO2)CN1CC2CCCCC2C(C(=O)N2CCN(c3ccc(F)cc3)CC2)C1` (centres undefined) showed a Kd in assay [2] of 57.5 nM. This counts as double-digit nanomolar.

`CC(Cc1ccc2c(c1)OCO2)CN1CC2CCCCC2C(C(=O)N2CCN(c3ccc(C#N)cn3)CC2)C1` (centres undefined) had a Kd in assay [2] of 79.4 nM.

In [2], `CC(Cc1ccc2c(c1)OCO2)CN1CC2CCCCC2C(C(=O)N2CCN(c3ccc4nccn4n3)CC2)C1` (centres undefined) had a Kd of 240 nM.

`CC(Cc1ccc2c(c1)OCO2)CN1CC2CCCCC2C(C(=O)N2CCN(c3cc4nccnc4cn3)CC2)C1` (centres undefined): the Kd in assay [2] was 1580 nM.

The compound `CC(Cc1ccc2c(c1)OCO2)CN1CC2CCCCC2C(C(=O)N2CCN(c3ccc4nsnc4n3)CC2)C1` (centres undefined) gave a Kd in [2] of 95.5 nM.

`CC(Cc1ccc2c(c1)OCO2)CN1CC2CCCCC2C(C(=O)N2CCN(c3ccc(Cl)cn3)CC2)C1` (centres undefined) showed a Kd in assay [2] of 91.2 nM.

On to `Cc1cn2cc(C[C@H](C)CN3C[C@@H]4CCCC[C@@H]4[C@H](C(=O)N4CCN(c5ccc(F)c(F)c5)CC4)C3)ccc2n1`, for which the Kd was 39.8 nM in assay [3] and 107 nM in assay [2]. For the same compound, the Ratio in assay [1] came out at 0.4.

For the compound `COc1ccc(C[C@@H](C)CN2C[C@H]3CCCC[C@H]3[C@@H](C(=O)N3CCN(c4ccc(F)c(F)c4)CC3)C2)cn1`, the Kd in assay [3] is 724 nM; in [6], 91200 nM; in [7], 6170 nM; in assay [8], 20900 nM; in [9], 813 nM; in assay [10], 38000 nM. For the same compound, the dissociation constant (Kd) in [2] is 3630 nM. Moreover, the negative-log Kb (pKb) in assay [12] stood at 5.1.

Consider `CC(Cc1ccc2c(c1)OCO2)CN1CC2CCCCC2C(C(=O)N2CCN(c3cccc(F)c3)CC2)C1` (centres undefined), for which binding in assay [2] was characterised by a dissociation constant (Kd) of 200 nM.

The compound `CC(Cc1ccc2c(c1)OCO2)CN1CC2CCCCC2C(C(=O)N2CCN(c3cccc4nsnc34)CC2)C1` (centres undefined) showed a Kd in [2] of 191 nM. This Kd and that of the compound before are within 1.5-fold of each other.

For `C[C@@H](Cc1ccc2ocnc2c1)CN1C[C@@H]2CCCC[C@@H]2[C@H](C(=O)N2CCN(c3ccc(F)c(F)c3)CC2)C1`, the Kd was 1620 nM in [3] and 11 nM in assay [2].

Turning to `Cc1nc2cc(C[C@H](C)CN3C[C@@H]4CCCC[C@@H]4[C@H](C(=O)N4CCN(c5ccc(F)c(F)c5)CC4)C3)ccc2o1`, the Ratio was over 150 in assay [4], 120 in assay [5] and over 150 in assay [11]. The Kd in [3] is 1380 nM; in [6], 1100 nM; in assay [7], 417 nM; in [8] it was 229 nM; in assay [9], 457 nM; in assay [10], 5500 nM. This compound had a Kd in [2] of 3.39 nM.

Consider `CC(Cc1ccc2c(c1)OCO2)CN1CC2CCCCC2C(C(=O)N2CCN(c3ccc4nonc4c3)CC2)C1` (centres undefined), for which the Kd in assay [2] is 20 nM.

The compound `CC(Cc1ccc2c(c1)OCO2)CN1CC2CCCCC2C(C(=O)N2CCN(c3cccc(Cl)n3)CC2)C1` (centres undefined) had a Kd in [2] of 407 nM.

The compound `CC(Cc1ccc2c(c1)OCO2)CN1CC2CCCCC2C(C(=O)N2CCN(c3ccc4nccnc4n3)CC2)C1` (centres undefined) showed a Kd in assay [2] of 107 nM.

Take `C[C@@H](Cc1ccc2nccnc2c1)CN1C[C@@H]2CCCC[C@@H]2[C@H](C(=O)N2CCN(c3ccc(F)c(F)c3)CC2)C1`: the Kd in assay [3] was 2630 nM; in assay [2] it was 10.7 nM.

Take `CC(Cc1ccc2c(c1)OCO2)CN1C[C@H](C(=O)N2CCN(c3ccc([N+](=O)[O-])cc3)CC2)C[C@@H]2CCCC[C@@H]21` (mixture of isomers): the figures for the Kd in [3] and in assay [2] were 490 nM and 162 nM, respectively.
